ChEMBL document CHEMBL1154512, “PA-824 kills nonreplicating Mycobacterium tuberculosis by intracellular NO release” (2008)
The source made the active and inactive calls. No cut-off for these calls is given here.

How the values were obtained:
[1] = system: Mycobacterium tuberculosis; experiment: Induction of nitrous acid production in NRP2 phase Mycobacterium bovis BCG assessed as ratio of Vmax to Km under hypoxic non replicating condition; type: functional, variant bovis BCG
Method in brief: (§1)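 NO release measured inside BCG cells preloaded with the NO-specific fluorescent probe DAF-FM diacetate and then treated with compound. Fluorescence (RFU) followed over time. Rate expressed as apparent Vmax/Km, i.e. RFU per hour divided by an intracellularly measured Km (RFU hr–1 μM–1).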

[2] = system: Mycobacterium tuberculosis; experiment: Induction of nitrous acid production in NRP2 phase Mycobacterium bovis BCG at 20 uM by fluorescence quenching measurement in presence of C-PTIO; type: functional, organism-based; details: variant bovis BCG
Method in brief: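 BCG cells preloaded with DAF-FM diacetate were treated with 20 μM nitroimidazole in the presence of increasing concentrations of the NO scavenger C-PTIO. NO read as fluorescence. Three independent replicates, error as SD.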

[3] = system: Mycobacterium tuberculosis; experiment: Induction of nitrous acid production in NRP2 phase Mycobacterium bovis BCG at 1.85 uM to 100 uM after 2 days under hypoxic non replicating condition in presence of DAF-FM diacetate; type: functional, organism-based; details: variant bovis BCG
[4] = system: Mycobacterium tuberculosis; experiment: Induction of nitrous acid production in NRP2 phase Mycobacterium bovis BCG under aerobic condition in presence of DAF-FM diacetate; type: functional, organism-based; details: variant bovis BCG; method in brief: as §1

Structure (SMILES) | Ratio [1] | other results
CCCCc1ccc(CN[C@@H]2COc3nc([N+](=O)[O-])cn3C2)cc1 | 4.7 | –
O=[N+]([O-])c1cn2c(n1)OC[C@@H](OCc1ccc(OC(F)(F)F)cc1)C2 [PRETOMANID] | 12.5 | Activity [2]: inactive; Activity [3]: Active; Activity [4]: Active
O=[N+]([O-])c1cn2c(n1)OC[C@@H](NCCCCc1ccc(OC(F)(F)F)cc1)C2 | 71.6 | –
O=[N+]([O-])c1cn2c(n1)NC[C@@H](OCc1ccc(OC(F)(F)F)cc1)C2 | 4.8 | –
O=[N+]([O-])c1cn2c(n1)OC[C@@H](NCCCc1ccc(OC(F)(F)F)cc1)C2 | 60.1 | –
O=[N+]([O-])c1cn2c(n1)OC[C@@H](NCc1ccc(OCc3ccc(OC(F)(F)F)cc3)cc1)C2 | 76.9 | –
O=[N+]([O-])c1cn2c(n1)OC[C@@H](NCc1ccc(OC(F)(F)F)cc1)C2 | 10.1 | –
O=[N+]([O-])c1cn2c(n1)OC[C@@H](NCCc1ccc(OC(F)(F)F)cc1)C2 | 28.7 | –
